Data set [1] addresses Substance-P receptor (Rattus norvegicus) (UniProt P14600). The data set can be described thus: Displacement of [3H]substance P from rat NK1 receptor expressed in CHO cells at 1 uM. Type of data set: cell-based. On the technique in general: In a radioligand displacement assay an active substance lowers the binding of a labelled ligand.
Data set [2] in a line: Lipophilicity, log D at pH 7.4. Type of data set: physicochemical. Particulars: buffer. The gist of the method: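 2 mg peptide in 500 µL 0.05 M HEPES/0.1 M NaCl, pH 7.4, shaken with 500 µL 1-octanol for 12 h at rt. Phases separated by centrifugation and each phase analysed by HPLC at 230 nm.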
The target of the next data set is Substance-P receptor (Homo sapiens, UniProt P25103). Nature of the data set: Displacement of [3H]substance P from human NK1 receptor expressed in CHO cells. Type of data set: cell-based.
For data set [3], the target named is Substance-P receptor (Rattus norvegicus) (UniProt P14600). The data set can be described thus: Displacement of [3H]substance P from rat NK1 receptor expressed in CHO cells. Type of data set: cell-based.
Data set [4] has as its target Substance-P receptor (Cavia porcellus) (UniProt P30547). Nature of the data set: Antagonist activity at NK1 receptor in Hartley guinea pig isolated ileum assessed as inhibition of substance P-induced muscle contraction. The class given is functional, tissue-based. The method in brief:
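Guinea pig ileum LMMP preparation in 1 µM naloxone. Full substance P concentration–response curves run with and without test compound; maximal substance P peak taken as 100%. Ke is the antagonist concentration that halves substance P activity, from at least four tissues.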

This note sets out measurements from ChEMBL document CHEMBL1143135, “A structure-activity relationship study and combinatorial synthetic approach of C-terminal modified bifunctional peptides that are delta/mu opioid receptor agonists and neurokinin 1 receptor antagonists” (J Med Chem, 2008).

Substance-P receptor (Rattus norvegicus), sequence (P14600 whole entry): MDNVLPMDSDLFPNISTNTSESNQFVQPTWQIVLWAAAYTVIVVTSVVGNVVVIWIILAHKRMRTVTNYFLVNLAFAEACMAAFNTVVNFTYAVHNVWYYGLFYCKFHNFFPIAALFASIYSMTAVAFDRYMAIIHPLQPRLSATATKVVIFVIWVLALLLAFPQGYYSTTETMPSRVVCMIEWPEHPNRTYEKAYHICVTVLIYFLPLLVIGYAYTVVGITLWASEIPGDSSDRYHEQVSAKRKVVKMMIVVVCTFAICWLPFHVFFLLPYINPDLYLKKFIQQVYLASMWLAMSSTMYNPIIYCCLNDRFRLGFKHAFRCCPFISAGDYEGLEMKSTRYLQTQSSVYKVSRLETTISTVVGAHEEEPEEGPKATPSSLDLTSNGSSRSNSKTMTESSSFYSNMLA
Substance-P receptor, sequence (P25103 whole entry): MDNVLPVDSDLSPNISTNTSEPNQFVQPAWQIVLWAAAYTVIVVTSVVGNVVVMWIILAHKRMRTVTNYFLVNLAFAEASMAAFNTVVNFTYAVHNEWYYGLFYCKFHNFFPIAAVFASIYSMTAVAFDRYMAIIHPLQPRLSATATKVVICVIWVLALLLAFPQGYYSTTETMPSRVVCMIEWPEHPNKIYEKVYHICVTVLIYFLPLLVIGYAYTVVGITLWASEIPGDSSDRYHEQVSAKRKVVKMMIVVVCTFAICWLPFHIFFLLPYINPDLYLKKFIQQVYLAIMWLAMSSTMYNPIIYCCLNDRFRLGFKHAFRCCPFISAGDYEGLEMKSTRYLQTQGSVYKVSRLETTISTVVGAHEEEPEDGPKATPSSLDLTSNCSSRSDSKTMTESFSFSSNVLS
Substance-P receptor (Cavia porcellus), sequence (P30547 whole entry): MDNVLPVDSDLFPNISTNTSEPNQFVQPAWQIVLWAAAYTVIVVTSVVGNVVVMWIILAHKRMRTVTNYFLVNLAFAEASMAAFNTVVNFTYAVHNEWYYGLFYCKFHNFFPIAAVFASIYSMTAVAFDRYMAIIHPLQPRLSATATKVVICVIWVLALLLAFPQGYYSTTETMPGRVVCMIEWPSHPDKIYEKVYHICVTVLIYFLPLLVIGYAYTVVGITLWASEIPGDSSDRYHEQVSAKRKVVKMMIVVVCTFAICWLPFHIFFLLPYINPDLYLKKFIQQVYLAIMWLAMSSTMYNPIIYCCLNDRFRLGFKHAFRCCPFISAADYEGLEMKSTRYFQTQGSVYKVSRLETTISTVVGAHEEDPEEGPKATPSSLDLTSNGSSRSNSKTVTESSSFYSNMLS

`CC(C)C[C@H](NC(=O)[C@@H]1CCCN1C(=O)[C@H](Cc1ccccc1)NC(=O)CNC(=O)[C@@H](C)NC(=O)[C@@H](N)Cc1ccc(O)cc1)C(=O)N[C@@H](Cc1c[nH]c2ccccc12)C(=O)N(C)Cc1ccccc1` showed an inhibition in data set [1] of 33%. Moreover, the log distribution coefficient (logD) in data set [2] came to 3.5. In addition, the logIC50 at Substance-P receptor was -8.5.
In the case of `CC(C)C[C@H](NC(=O)[C@@H]1CCCN1C(=O)[C@H](Cc1ccccc1)NC(=O)CNC(=O)[C@@H](C)NC(=O)[C@@H](N)Cc1ccc(O)cc1)C(=O)N[C@@H](Cc1c[nH]c2ccccc12)C(=O)NCc1cc(C(F)(F)F)cc(C(F)(F)F)c1`, the logIC50 in data set [3] was -7; at Substance-P receptor it was -8.9.
For the compound `CC(C)C[C@H](NC(=O)[C@@H]1CCCN1C(=O)[C@H](Cc1ccccc1)NC(=O)CNC(=O)[C@@H](C)NC(=O)[C@@H](N)Cc1ccc(O)cc1)C(=O)N[C@@H](Cc1c[nH]c2ccccc12)C(=O)OCc1ccccc1`, the logIC50 in data set [3] was -6.1; on Substance-P receptor it was -6.7. Besides, the logD in data set [2] is 3.8.
Take `CC(C)C[C@H](NC(=O)[C@@H]1CCCN1C(=O)[C@H](Cc1ccccc1)NC(=O)CNC(=O)[C@@H](C)NC(=O)[C@@H](N)Cc1ccc(O)cc1)C(=O)N[C@@H](Cc1c[nH]c2ccccc12)C(=O)N(C)Cc1cc(C(F)(F)F)cc(C(F)(F)F)c1`: the logIC50 in data set [3] is -7.7; on Substance-P receptor, -8.5.
Compound `CC(C)C[C@H](NC(=O)[C@@H]1CCCN1C(=O)[C@H](Cc1ccccc1)NC(=O)CNC(=O)[C@@H](C)NC(=O)[C@@H](N)Cc1ccc(O)cc1)C(=O)N[C@@H](Cc1c[nH]c2ccccc12)C(=O)OCc1cc(C(F)(F)F)cc(C(F)(F)F)c1` displayed a logIC50 in data set [3] of -8.3. Moreover, the Ke in data set [4] amounted to 3.6 nM. Further, at Substance-P receptor, the Ki came out at 0.046 nM and the logIC50 is -10.
`CC(C)C[C@H](NC(=O)[C@@H]1CCCN1C(=O)[C@H](Cc1ccccc1)NC(=O)CNC(=O)[C@@H](C)NC(=O)[C@@H](N)Cc1ccc(O)cc1)C(=O)N[C@@H](Cc1c[nH]c2ccccc12)C(=O)NCc1ccccc1` yielded an inhibition in data set [1] of 30%. Further, the Ke in data set [4] stood at 26 nM. For the same compound, the logD in data set [2] worked out at 3.3. The same compound registered a logIC50 at Substance-P receptor of -7.5.

For orientation: inhibition means the drop in the measured response relative to a control, in per cent. A word on the logD: it is the decadic logarithm of the distribution of all forms, ionised or not, between an organic phase and buffer at a given pH. High values mean higher lipophilicity, low ones lower lipophilicity. The term Ki denotes a dissociation constant, usually derived from enzyme kinetics or from competition with a known ligand. Lower therefore signals tighter binding.
